Screening data as filed in PubChem BioAssay.
FN deposition inh – fibronectin deposition inhibition | inhibition, % at 12.6 µM | 350,000 compounds, 0.086% hits | AH1F fibroblasts, Alexa488-fibronectin deposition fluorescence, overnight | AID 743247;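 active = mean inhibition across replicates of 30% or more, regardless of how many single replicates reach that level; inconclusive = mean under 30% yet at least half of replicates reach 30%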
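Material: AH1F fibroblast monolayer depositing Alexa488-labelled fibronectin into matrix | Input: 10000 AH1F cells/well | Medium: DMEM plus 2% serum, read in PBS | Reagent: Alexa488-fibronectin, 24 nM final in well | Compound dosing: One dose per compound, pinned | Schedule: 1 h adhesion, overnight exposure | Measured by: Fluorescence at 485 nm excitation, 525 nm emission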
PDI turbidity – inhibitors of human protein disulfide isomerase. inhibition, % at 10 µM. PDI insulin aggregation turbidity, A650, 90 min. 350,000 compounds, 0.052% hits;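 active = mean inhibition across replicates of 30% or more, whatever share of single replicates reach that level; inconclusive = mean inhibition below 30% while every single replicate reaches 30%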
Target sequence (P07237 whole entry, looked up): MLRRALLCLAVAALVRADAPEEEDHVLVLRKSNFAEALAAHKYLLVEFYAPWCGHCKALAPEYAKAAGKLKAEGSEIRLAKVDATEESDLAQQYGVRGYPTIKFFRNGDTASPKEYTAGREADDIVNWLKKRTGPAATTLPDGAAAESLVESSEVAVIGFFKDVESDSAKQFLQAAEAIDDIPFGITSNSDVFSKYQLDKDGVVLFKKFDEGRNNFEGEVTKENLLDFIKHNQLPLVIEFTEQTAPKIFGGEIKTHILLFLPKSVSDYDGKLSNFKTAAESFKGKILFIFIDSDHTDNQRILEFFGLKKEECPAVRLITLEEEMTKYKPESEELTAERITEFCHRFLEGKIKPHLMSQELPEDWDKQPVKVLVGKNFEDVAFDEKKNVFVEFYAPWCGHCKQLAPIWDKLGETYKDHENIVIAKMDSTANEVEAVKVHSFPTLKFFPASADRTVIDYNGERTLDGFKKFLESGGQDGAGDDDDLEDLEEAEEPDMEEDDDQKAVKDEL
Env fusion inh – blocks HIV Env-driven cell-cell fusion; HeLa-JRFL Env/CEM21 cell fusion, luciferase; inhibition, % at 12.3 µM; 360,000 compounds, 1.1% hits;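 active = mean replicate inhibition score of at least 50 and every replicate individually at or above 50; inconclusive = only one of the two criteria met; inactive = mean below 50 and not all replicates reaching 50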
ERp5 inh – inhibitors of human ERp5; ERp5 insulin aggregation, absorbance 650 nm, 90 min; inhibition, % at 9.99 µM; 350,000 compounds, 0.05% hits;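 active = mean replicate inhibition above about 25%, with every replicate also reaching it, limit read from the data, passing the limit was not always enough; inconclusive = only one of those two criteria met; inactive = neither criterion met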
INS-1E GSIS act – GLuc luminescence reporter in INS-1E cells, primary screen for activators of glucose-dependent secretion of insulin; INS-1E GLuc reporter insulin secretion, 2-3 h; activation, % at 16.6 µM; 370,000 compounds, 0.61% hits;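 active = lowest replicate activation of at least 40%, so every replicate reaches that level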
Hits are given with their value; . = inactive; ? = inconclusive; / = no result given. Rows were chosen to be rich in hits. Some 1.4% of all compounds tested hit in one or more screens of this group.

SMILES	FN deposition inh	PDI turbidity	Env fusion inh	ERp5 inh	INS-1E GSIS act
COc1cc(C)c(CNCCc2c[nH]c3ccccc23)cc1C	.	.	81	.	.
COc1ccc(-n2c(/C=C/c3ccc(O)cc3)nc3ccccc3c2=O)cc1	.	.	.	.	.
COC(=O)[C@H]1[C@H](CO)[C@H]2Cn3c(cccc3=O)[C@@H]1N2C(=O)C1CCCC1	/	/	/	.	.
O=C(O)[C@@H]1[C@@H](CO)[C@@H]2Cn3c(ccc(-c4ccccc4)c3=O)[C@H]1N2CC1CCCCC1	/	/	/	.	.
COC(=O)C[C@@H]1CC[C@H]2NC[C@@H](O)COC[C@@H]2O1	.	/	.	/	.
CC1=C(N2CC2)C(=O)C(CO)=C(N2CC2)C1=O	.	.	80	.	.
CC1OC(OC2CC(O)C3(CO)C4C(O)CC5(C)C(C6=CC(=O)OC6)CCC5(O)C4CCC3(O)C2)C(O)C(O)C1O (stereo unspecified)	/	/	/	.	/
CN(Cc1cccc(-c2cccnc2)c1)C(=O)Oc1ccc([N+](=O)[O-])cc1	/	/	134.2	.	.
FC(F)(F)CN1C[C@@H]2C(c3ccccc3)[C@H](C1)N2CC1CC1 (stereo partly specified)	.	/	/	/	.
CCOc1cc(CNCCc2c[nH]c3ccccc23)cc(Cl)c1OCC	.	.	68.2	.	.
C=CCN1[C@@H]2CN(C(=O)NC(C)C)C[C@H]1C2c1ccc(Br)cc1 (stereo partly specified)	.	/	/	/	.
CCCC#Cc1ccc([C@H]2[C@@H](CO)N3CCCCN(C(=O)Cc4ccccn4)C[C@@H]23)cc1	/	/	/	.	.
C[C@]12CCC3C(CCC4=C/C(=N/OCC(=O)NC(CCC(N)=O)C(=O)O)CC[C@@]43C)C1CCC2O (stereo partly specified)	.	.	.	.	.
C=C1C(C)C2C(Cc3ccccc3)NC(=O)C23OC(=O)/C=C/C(O)CCCC(C)C/C=C/C3C1O (stereo unspecified)	41	.	?	.	.
N#Cc1ccc(-c2ccc([C@H]3[C@H](CO)N4CCCCN(C(=O)Cc5ccccc5)C[C@@H]34)cc2)cc1	/	/	/	.	.
O=C(O)[C@@H]1[C@@H](CO)[C@@H]2Cn3c(ccc(C4=CCCCC4)c3=O)[C@H]1N2CCc1ccccc1	/	/	.	/	.
Cc1cccc(S(=O)(=O)N2[C@@H]3Cn4c(ccc(-c5cccc(F)c5)c4=O)[C@H]2[C@@H](C(=O)O)[C@@H]3CO)c1	/	/	/	/	.
CCOC(=O)[C@]12Cc3cc(C)ccc3[C@H]1N(C1CCCCC1)C(=O)c1cc(OC)ccc12	.	/	.	.	.
COC1C(C)OC(OC2CC(C)(O)Cc3cc4c(c(O)c32)C(=O)c2c(O)cc3c(c2C4=O)OC2OC3(C)C(O)C(N(C)C)C2O)C(OC)C1(C)OC (stereo unspecified)	.	.	71	.	.
Fc1ccc(CNCCc2c[nH]c3ccccc23)cc1	.	.	.	.	.
CC(=O)OC1C(=O)OCC23CCC4(C)OC4C2OC2CC(OC(=O)C=CC=CC(=O)OCCC1C)C3(C)C21CO1 (stereo unspecified)	.	.	77	.	/
COc1ccc(CC2c3cc(OC)c(OC)cc3CCN2C)cc1O (stereo unspecified)	.	.	.	.	43
Cc1nc(-c2cccc(CN(C)C(=O)Oc3ccc([N+](=O)[O-])cc3)c2)no1	.	/	.	.	.
COc1ccc(OC(=O)N(C)C[C@H]2OCc3ccccc3-c3c(n(C)c4ccccc34)C(=O)N([C@@H](C)CO)C[C@H]2C)cc1	.	/	/	.	.
CC(C)NC(=O)N1CC2C(c3ccccc3)C(C1)N2C (stereo unspecified)	.	/	/	/	.
SMILES	FN deposition inh	PDI turbidity	Env fusion inh	ERp5 inh	INS-1E GSIS act
O=C(CNC(=O)OCc1ccccc1)Nc1ccc(Br)cc1C(=O)c1ccccc1	.	.	59	/	/
COc1cccc(CNCCc2c[nH]c3ccccc23)c1	.	.	.	.	.
CC(=O)OC(C)(C)/C=C/C(=O)C(C)(O)C1C(O)CC2(C)C3CC=C4C(CC(O)C(=O)C4(C)C)C3(C)C(=O)CC12C (stereo unspecified)	30	.	65	.	.
O=C1NC(=O)[C@]2(Cc3ccccc3N3CCN(c4ccccc4)CC32)C(=O)N1c1ccccc1 (stereo partly specified)	31.3	.	.	/	/
CCCN1[C@@H]2c3ccc(-c4ccccc4)c(=O)n3C[C@H]1[C@H](CO)[C@H]2C(=O)OC	/	/	/	.	.
C[C@H](Cc1ccc(OCC(=O)O)cc1)NC[C@H](O)c1cccc(Cl)c1	.	/	.	.	.
CC(C)CC#Cc1ccc([C@@H]2[C@@H](CO)N3CCCCN(C(=O)Cc4ccccn4)C[C@H]23)cc1	/	/	/	/	.
C=C1C(=O)O[C@@H]2C[C@@H](C)[C@@H]3C=CC(=O)[C@@]3(C)[C@@H](O)[C@H]12	50	.	/	.	.
COc1ccc(C#Cc2ccc([C@H]3[C@H](CO)N4CCCCN(C(=O)Cc5cccnc5)C[C@@H]34)cc2)cc1	/	/	/	27.0	.
CCC(=O)C(CCN1CCOCC1)(c1ccccc1)c1ccccc1	.	.	.	.	.
C/C=C/c1ccc(C2[C@@H]3CN(Cc4cccc(F)c4)C[C@H]2N3)cc1 (stereo partly specified)	.	/	/	.	.
CSc1ncc(Br)c(N2CC2)n1	.	.	.	.	41.6
CC(=O)OC(C)(C)/C=C/C(=O)[C@](C)(O)[C@H]1[C@H](O)C[C@@]2(C)[C@@H]3CC=C4[C@H](C[C@H](O)C(=O)C4(C)C)[C@]3(C)C(=O)C[C@]12C	/	.	/	/	/
CCN(CC)c1ccc(N=Cc2c(O)n(Cc3ccccc3)c(=O)[nH]c2=O)cc1	.	.	.	/	41.1
COc1ccc(-n2c(O)c(C(C)=NCCCn3ccnc3)c(=O)[nH]c2=O)cc1	.	.	68.7	/	/
NC(=S)c1cn(C2OC(CO)C(O)C2O)c2ncnc(N)c12 (stereo unspecified)	.	.	90	.	.
NC(N)=N/N=C/c1cn(-c2ccccc2)nc1-c1cccs1	34.6	.	.	.	/
O=C(Nc1cccc(OC(=O)N2CCOCC2)c1)N1CCOCC1	/	.	72	/	/
CCOc1c(Cl)cc(CNCCc2c[nH]c3ccccc23)cc1OC	.	.	64.0	.	.
C[C@]12CCC(=O)C=C1C=CC1C2CC[C@@]2(C)C1CC[C@@H]2O (stereo partly specified)	.	.	.	.	.
CC(=NC(C)c1ccccc1)c1c(O)[nH]c(=O)[nH]c1=O (stereo unspecified)	.	.	.	/	104
CC[n+]1c(/C=C/N(C)c2ccccc2)sc2ccc(Cl)cc21	.	.	79	/	.
O=C(Cc1ccccn1)N1CCCCN2[C@@H](CO)[C@H](c3ccc(Br)cc3)[C@@H]2C1	/	/	/	.	.
